Test results published in ChEMBL document CHEMBL4715682, “Potent trifluoromethoxy, trifluoromethylsulfonyl, trifluoromethylthio and pentafluorosulfanyl containing (1,3,4-oxadiazol-2-yl)benzamides against drug-resistant Gram-positive bacteria” (RSC Med Chem, 2020).
In brackets after ≈: the same amount, converted by molar mass. Activity calls are given as the source filed them. The rule behind the calls is not given here.

What was measured:
Staphylococcus aureus [1] = test: Antibacterial activity against Staphylococcus aureus ATCC 25923 assessed as inhibition of visible bacterial growth incubated for 18 to 20 hrs by CLSI method; type: functional; conditions: time 18-20 hrs
Summary of the method: (§1)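 CLSI broth microdilution. Strains grown aerobically overnight on tryptic soy agar at 37 °C, adjusted to 0.5 McFarland and diluted in cation-adjusted Mueller–Hinton broth to about 5×10^5 CFU/mL. Compounds and control drugs serially diluted across the plate. Incubated aerobically at 37 °C for 18-20 h. MIC is the lowest concentration with no visible growth.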

Staphylococcus aureus [2] = test: Antibacterial activity against methicillin-resistant Staphylococcus aureus ATCC 33592 assessed as inhibition of visible bacterial growth incubated for 18 to 20 hrs by CLSI method; type: functional; conditions: time 18-20 hrs; summary of the method: as §1
Staphylococcus aureus [3] = test: Antibacterial activity against methicillin-sensitive Staphylococcus aureus ATCC 6538 assessed as inhibition of visible bacterial growth incubated for 18 to 20 hrs by CLSI method; type: functional; conditions: time 18-20 hrs; summary of the method: as §1
Staphylococcus aureus [4] = test: Antibacterial activity against methicillin-resistant Staphylococcus aureus NRS 119 assessed as inhibition of visible bacterial growth incubated for 18 to 20 hrs by CLSI method; type: functional; conditions: time 18-20 hrs; summary of the method: as §1
Staphylococcus aureus [5] = test: Antibacterial activity against methicillin-resistant Staphylococcus aureus NRS382 assessed as inhibition of visible bacterial growth incubated for 18 to 20 hrs by CLSI method; type: functional; conditions: time 18-20 hrs; summary of the method: as §1
Staphylococcus aureus [6] = test: Antibacterial activity against methicillin-resistant Staphylococcus aureus NRS383 assessed as inhibition of visible bacterial growth incubated for 18 to 20 hrs by CLSI method; type: functional; conditions: time 18-20 hrs; summary of the method: as §1
Staphylococcus aureus [7] = test: Antibacterial activity against methicillin-resistant Staphylococcus aureus NRS384 assessed as inhibition of visible bacterial growth incubated for 18 to 20 hrs by CLSI method; type: functional; conditions: time 18-20 hrs; summary of the method: as §1
Staphylococcus aureus [8] = test: Antibacterial activity against methicillin-resistant Staphylococcus aureus NRS123 assessed as inhibition of visible bacterial growth incubated for 18 to 20 hrs by CLSI method; type: functional; conditions: time 18-20 hrs; summary of the method: as §1
Staphylococcus aureus [9] = test: Antibacterial activity against methicillin-resistant Staphylococcus aureus NRS387 assessed as inhibition of visible bacterial growth incubated for 18 to 20 hrs by CLSI method; type: functional; conditions: time 18-20 hrs; summary of the method: as §1
Staphylococcus aureus [10] = test: Antibacterial activity against methicillin-resistant Staphylococcus aureus NRS483 assessed as inhibition of visible bacterial growth incubated for 18 to 20 hrs by CLSI method; type: functional; conditions: time 18-20 hrs; summary of the method: as §1
Staphylococcus aureus [11] = test: Antibacterial activity against methicillin-resistant Staphylococcus aureus NRS484 assessed as inhibition of visible bacterial growth incubated for 18 to 20 hrs by CLSI method; type: functional; conditions: time 18-20 hrs; summary of the method: as §1
Staphylococcus aureus [12] = test: Antibacterial activity against vancomycin-resistant Staphylococcus aureus 10 assessed as inhibition of visible bacterial growth incubated for 18 to 20 hrs by CLSI method; type: functional; conditions: time 18-20 hrs; summary of the method: as §1
[13] = test system: Staphylococcus epidermidis; test: Antibacterial activity against Staphylococcus epidermidis NRS101 assessed as inhibition of visible bacterial growth incubated for 18 to 20 hrs by CLSI method; type: functional; conditions: time 18-20 hrs
Summary of the method: (§2)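 Broth microdilution per CLSI. Strains grown aerobically overnight on TSA at 37 °C, suspended to 0.5 McFarland, diluted in CAMHB to about 5×10^5 CFU/mL. Agents serially diluted across plate; aerobic incubation 37 °C for 18-20 h. MIC = lowest concentration completely preventing visible growth.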

Streptococcus pneumoniae [14] = test: Antibacterial activity against cephalosporin-resistant Streptococcus pneumoniae ATCC 51916 assessed as inhibition of visible bacterial growth incubated for 18 to 20 hrs by CLSI method; type: functional; conditions: time 18-20 hrs; summary of the method: as §1
Streptococcus pneumoniae [15] = test: Antibacterial activity against […] Streptococcus pneumoniae ATCC 700677 assessed as inhibition of visible bacterial growth incubated for 18 to 20 hrs by CLSI method; type: functional; conditions: time 18-20 hrs; summary of the method: as §1
Enterococcus faecalis [16] = test: Antibacterial activity against vancomycin- resistant Enterococcus faecalis ATCC 51299 assessed as inhibition of visible bacterial growth incubated for 18 to 20 hrs by CLSI method; type: functional; conditions: time 18-20 hrs; summary of the method: as §1
Enterococcus faecalis [17] = test: Antibacterial activity against vancomycin- resistant Enterococcus faecalis ATCC 700221 assessed as inhibition of visible bacterial growth incubated for 18 to 20 hrs by CLSI method; type: functional; conditions: time 18-20 hrs; summary of the method: as §1
Listeria monocytogenes = test: Antibacterial activity against Listeria monocytogenes ATCC 19111 assessed as inhibition of visible bacterial growth incubated for 18 to 20 hrs by CLSI method; type: functional; conditions: time 18-20 hrs; summary of the method: as §2
Escherichia coli = test: Antibacterial activity against Escherichia coli ATCC 25404 assessed as inhibition of visible bacterial growth at 16 ug/ml incubated for 18 to 20 hrs by CLSI method; type: functional, organism-based; conditions: B ATCC 25404, dose 16.0 µg/ml, time 18-20 hrs; summary of the method: as §1
Pseudomonas aeruginosa = test: Antibacterial activity against Pseudomonas aeruginosa ATCC 27853 assessed as inhibition of visible bacterial growth at 16 ug/ml incubated for 18 to 20 hrs by CLSI method; type: functional, organism-based; conditions: dose 16.0 µg/ml, time 18-20 hrs; summary of the method: as §1
[18] = Hemolytic activity in human RBC at 128 ug/ml incubated for 60 mins relative to control; type: ADME, cell-based, Erythrocyte; conditions: red blood cells (erythrocytes), dose 128 µg/ml, read-out: Activity
Summary of the method: (§3)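 Single-donor human erythrocytes as a 5% v/v suspension in PBS. Compounds serially diluted in PBS, in triplicate, and incubated with RBCs at 37 °C for 60 min. PBS served as the negative control and Triton-X as the positive control. Samples spun at 4,000 rpm for 5 min and supernatant absorbance read at 540 nm. Percent hemolysis = 100×(sample−negative)/(positive−negative).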

Staphylococcus aureus [19] = test: Synergistic antibacterial activity against methicillin-resistant Staphylococcus aureus ATCC 33592 assessed as fractional inhibitory concentration index in presence of methicillin by checkerboard assay; type: functional
Staphylococcus aureus [20] = test: Synergistic antibacterial activity against methicillin-resistant Staphylococcus aureus ATCC 33592 assessed as fractional inhibitory concentration index in presence of daptomycin by checkerboard assay; type: functional
Staphylococcus aureus [21] = test: Synergistic antibacterial activity against methicillin-resistant Staphylococcus aureus ATCC 33592 assessed as fractional inhibitory concentration index in presence of Vancomycin; type: functional
[22] = Hemolytic activity in human RBC at 32 ug/ml incubated for 60 mins relative to control; type: ADME, cell-based, Erythrocyte; conditions: red blood cells (erythrocytes), at 32 µg/mL, read-out: Activity; summary of the method: as §3
Staphylococcus aureus [23] = test: Bacteriostatic activity against methicillin-resistant Staphylococcus aureus ATCC 33592 assessed as reduction in bacterial growth incubated for 18 hrs by CLSI method; type: functional
J774 = test: Cytotoxicity against mouse J774 cells assessed as reduction in cell viability at 32 ug/ml incubated for 24 hrs by MTS assay; type: cell-based; conditions: j774, 24 h, dose 32 µg/ml
Staphylococcus aureus [24] = test: Antibacterial activity against methicillin-resistant Staphylococcus aureus USA400 infected in mouse J774 cells assessed as log reduction in intracellular growth at 8 ug/ml incubated for 18 to 22 hrs; type: functional; conditions: dose 8 µg/ml; time 18-22 hrs
Summary of the method: (§4)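 J774 murine macrophages grown in DMEM with 10% FBS at 37 °C, 5% CO2. Cells infected with MRSA USA400 at MOI about 10:1 for 1 h, then washed with gentamicin to remove extracellular bacteria. Agents added at 8 or 16 μg/mL in triplicate, with DMSO vehicle control, for 24 h. Cells lysed with 0.1% Triton-X, lysates plated on tryptic soy agar, and CFU counted after 18-22 h at 37 °C. Analysed by two-way ANOVA with Dunnett's test.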

Staphylococcus aureus [25] = test: Antibacterial activity against methicillin-resistant Staphylococcus aureus USA400 infected in mouse J774 cells assessed as log reduction in intracellular growth at 16 ug/ml incubated for 18 to 22 hrs; type: functional; conditions: dose 16 µg/ml; time 18-22 hrs; summary of the method: as §4

`O=C(Nc1nnc(-c2cccs2)o1)c1ccc(S(=O)(=O)C(F)(F)F)cc1` showed an MIC (Staphylococcus aureus [1]) of 0.5 µg/mL (≈ 1.24 µM), an MIC (Staphylococcus aureus [2]) of 0.5 µg/mL (≈ 1.24 µM) and an MIC (Staphylococcus aureus [3]) of 8 µg/mL (≈ 19.8 µM). It also gave an MIC (Staphylococcus aureus [4]) of 8 µg/mL (≈ 19.8 µM), an MIC (Staphylococcus aureus [5]) of 8 µg/mL (≈ 19.8 µM) and an MIC (Staphylococcus aureus [6]) of 8 µg/mL (≈ 19.8 µM). It also gave an MIC (Staphylococcus aureus [7]) of 4 µg/mL (≈ 9.92 µM), an MIC (Staphylococcus aureus [8]) of 4 µg/mL (≈ 9.92 µM) and an MIC (Staphylococcus aureus [9]) of 4 µg/mL (≈ 9.92 µM). The MIC (Staphylococcus aureus [10]) was 4 µg/mL (≈ 9.92 µM), the MIC (Staphylococcus aureus [11]) was 4 µg/mL (≈ 9.92 µM) and the MIC (Staphylococcus aureus [12]) was 4 µg/mL (≈ 9.92 µM). It also gave an MIC [13] of 4 µg/mL (≈ 9.92 µM), an MIC (Streptococcus pneumoniae [14]) of 2 µg/mL (≈ 4.96 µM) and an MIC (Streptococcus pneumoniae [15]) of 1 µg/mL (≈ 2.48 µM). It also gave an MIC (Enterococcus faecalis [16]) of 4 µg/mL (≈ 9.92 µM), an MIC (Enterococcus faecalis [17]) of 4 µg/mL (≈ 9.92 µM) and an MIC (Listeria monocytogenes) of 2 µg/mL (≈ 4.96 µM). For the same compound, the inhibition (Escherichia coli) was “inactive”, the inhibition (Pseudomonas aeruginosa) was “inactive” and the hemolysis at 1 h, 128 ug/ml [18] was 37%. For the same compound, the “fractional inhibitory concentration index (FICI)” value (Staphylococcus aureus [19]) was 0.53, the “fractional inhibitory concentration index (FICI)” value (Staphylococcus aureus [20]) was 0.63 and the “fractional inhibitory concentration index (FICI)” value (Staphylococcus aureus [21]) was 1.03. The hemolysis at 1 h, 32 ug/ml [22] was 23%, the MBC (Staphylococcus aureus [23]) was > 128 µg/mL and the Activity (J774) was “Non-Toxic”. The Activity (Staphylococcus aureus [24]) was 0.5 log10CFU/ml and the Activity (Staphylococcus aureus [25]) was 0.6 log10CFU/ml.
